Yeast superoxide = reduction of superoxide in aged yeast, primary screen, HTS; S. cerevisiae aged cells, superoxide DHE fluorescence; hits give low values; superoxide response (% of plate mean), % at 10 µM; 0.18% of 330,000 active;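 active = superoxide response under a set limit, about three screen SD below normal, cut at about 65% in these data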;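 also: yeast aged for seven days with compound at 30 °C before DHE staining; 100% = average MFI of all compound-treated wells on the plate with controls excluded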
IMP-1 inhibitor = IMP-1 metallo-beta-lactamase inhibitors, primary screen, biochemical, epi-absorbance readout, Pseudomonas aeruginosa enzyme | purified IMP-1, nitrocefin hydrolysis, epi-absorbance fluorescence | inhibition, % at 5.6 µM | 0.45% of 290,000 active;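 active = inhibition above the mean plus 3 SD of all compounds in the same screening run, cut at about 4.5% in these data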;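 also: 0% = IMP-1 with DMSO and 100% = DMSO wells lacking enzyme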
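System: Purified IMP-1 | Read-out basis: Percent enzyme inhibition | Controls: IMP-1 with DMSO as 0%, enzyme-free DMSO as 100% | Replicates: One well per compound | Doses: 5.6 µM nominal single concentration | Detection: Epi-absorbance fluorescence, 480 nm excitation, 530 nm emission | Incubation: 25 °C, 15 min preincubation, 25 min reaction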
PvdQ acylase = P. aeruginosa PvdQ acylase inhibitors, primary screen, biochemical, fluorescence, plate reader and imaging, single point; AID 488965, 2010; PvdQ acylase [Pseudomonas aeruginosa LESB58]; 0.063% of 340,000 active; purified PvdQ acylase; inhibition, % at 10 µM; in the data active = inhibition above about 30%, passing the limit was not always enough;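 also: 0% = vehicle neutral wells and 100% = reference inhibitor wells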
PHOSPHO1 block = PubChem AID 1565. recombinant PHOSPHO1, absorbance phosphatase assay. inhibition, % at 13.3 µM. 1.1% of 290,000 active. Phosphoethanolamine/phosphocholine phosphatase (Homo sapiens), Q8TCT1; in the data active = inhibition above about 60%
Target sequence (Q8TCT1 whole entry, looked up): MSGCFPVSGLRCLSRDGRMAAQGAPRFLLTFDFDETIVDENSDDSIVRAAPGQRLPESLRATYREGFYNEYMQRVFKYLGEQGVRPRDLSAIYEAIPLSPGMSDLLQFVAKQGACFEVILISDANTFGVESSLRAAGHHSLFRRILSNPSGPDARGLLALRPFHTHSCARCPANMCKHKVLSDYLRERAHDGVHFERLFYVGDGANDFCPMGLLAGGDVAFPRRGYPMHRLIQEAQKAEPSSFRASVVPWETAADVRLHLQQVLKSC
VIM-2 inhibitor = VIM-2 metallo-beta-lactamase inhibitors, primary screen, biochemical, epi-absorbance readout, Pseudomonas aeruginosa enzyme; 0.89% of 290,000 active; purified VIM-2, nitrocefin hydrolysis, epi-absorbance fluorescence; inhibition, % at 5.6 µM;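 active = inhibition above the mean of all tested compounds plus 3 SD, cutoff set per screening run, cut at about 7.5% in these data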;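 also: red hydrolysis product quenches plate fluorescence so inhibitors raise well fluorescence; 0% = enzyme with DMSO and 100% = DMSO without enzyme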
The depositor's hits bear a star; nt = no result given. In the library only some 2.2% were active in any assay of this set; here they are far more common.

SMILES	Yeast superoxide	IMP-1 inhibitor	PvdQ acylase	PHOSPHO1 block	VIM-2 inhibitor
Cc1ccsc1C1C=C(c2cccc(Br)c2)Nc2ncnn21 (stereo not drawn)	108.8	-5.3	-14.1	61.5*	-2.6
Cc1ccc(NC(=O)C(=O)NCCN2CCN(S(C)(=O)=O)CC2)cc1C	82.2	0.1	-21.0	61.1*	1.8
O=c1[nH]c(CSc2nc(-c3ccc(F)cc3)cs2)nc2ccccc12	104.5	-1.2	-9.9	-15.4	-0.5
O=C(NN1C(=O)C2C(c3ccccc3)C=CC(c3ccccc3)C2C1=O)c1cccc(Br)c1 (stereo not drawn)	96.0	21.3*	1.1	-8.9	2.8
Cc1ccccc1-n1c(SCC(=O)c2cc(C)n(C)c2C)nnc1-c1ccncc1	88.9	-3.5	-8.6	93.4*	-2.2
CCOc1ccc(Nc2ncnc3c2nnn3Cc2ccccc2)cc1	102.6	-1.1	-1.3	60.0*	-1.1
O=c1c2cc(Cl)ccc2[nH]c(=S)n1Cc1ccco1	105.8	-4.0	-9.3	-7.5	-10.2
CCn1c(-c2cc(-c3ccc(OC(C)C)cc3)nc3ccccc23)n[nH]c1=S	91.6	-2.9	-11.2	97.4*	-4.8
C=CCn1c(-c2ccccc2)n[nH]c1=S	94.2	-2.4	-20.8	10.4	3.3
Cc1nn(-c2ccccc2)c2c1c(C)c(CCC(=O)N1CCOCC1)c(=O)n2C	130.8	-1.6	-10.9	15.9	10.4*
CN(C(=O)c1ccc(NC(=O)Cc2cccc(NC(=O)C3CCCN(C(=O)C4CCCC4)C3)c2)cc1)C1CCCC1 (stereo not drawn)	110.1	nt	-11.3	nt	nt
Cc1c(OCC(=O)NC(Cc2ccc(Cl)cc2)C(=O)O)ccc2c3c(c(=O)oc12)CCC3 (stereo not drawn)	107.8	-1.1	10.1	13.5	6.1
COCCN(CC(=O)Oc1ccccc1P(=O)(OC)OC)Cc1ccccc1	82.6	-2.4	nt	26.8	-3.8
CC1CCN(S(=O)(=O)c2cn(CC(=O)Nc3ccc(OC(F)(F)F)cc3)cn2)CC1	130.2	8.8*	6.8	23.9	-2.6
CN(C(=O)COC(=O)C(C)(C)Oc1ccc(Cl)cc1)c1c(N)n(Cc2ccccc2)c(=O)[nH]c1=O	83.0	nt	3.4	nt	nt
Cc1ccc(-n2c(CCc3nc4ccccc4[nH]3)n[nH]c2=S)cc1	101.8	-0.5	4.9	80.6*	2.3
O=C(N/N=C/c1ccc[nH]1)c1cc2ccccc2cc1O	96.3	-1.0	-3.3	8.7	-0.9
Cc1ccc(-c2nc3ccsc3c(=O)o2)cc1	111.3	-0.9	66.3*	0.9	1.8
CCOc1ccc(NC(=O)c2cc3c(C)nc4ccccc4c3o2)cc1	104.2	-2.3	2.0	10.1	-2.8
CCOc1ccc2c(c1)-c1c(ssc1=S)C(C)(C)N2C	110.2	-3.9	-11.9	69.5*	-2.0
CC(=O)c1c(COC(=O)c2cccnc2)nc2ccccc2[n+]1[O-]	99.4	0.1	-9.0	88.5*	1.9
COc1ccc(C(=O)CSc2nnc3ccc(-c4ccccn4)nn23)cc1	107.1	-0.7	3.6	2.0	1.9
COC(=O)Cn1c2ccc(Cl)cc2c2nc(C)sc21	103.0	-4.1	-11.8	-12.7	1.9
CC(=O)Nc1ccc(C(=O)CN2CCN(c3ccccc3)CC2)cc1	100.8	21.5*	-1.7	39.2	-1.9
COc1ccc(CNC(=O)CN(c2cc(C)cc(C)c2)S(=O)(=O)c2c(C)[nH]c(=O)[nH]c2=O)cc1	87.6	-3.3	-13.0	63.6*	-3.0
SMILES	Yeast superoxide	IMP-1 inhibitor	PvdQ acylase	PHOSPHO1 block	VIM-2 inhibitor
Cc1ccc(S(=O)(=O)N2CCN(C(=O)COC(=O)/C=C/c3ccccc3[N+](=O)[O-])CC2)c(C)c1	83.2	nt	-9.5	nt	nt
COc1cc(/C=c2\sc3nc(-c4ccncc4)nn3c2=O)ccc1OC(C)=O	nt	-3.5	nt	86.6*	7.6
CC(=O)COc1ccc2oc(=O)cc(-c3cc4ccccc4o3)c2c1	98.0	-1.9	-1.4	-21.0	8.3*
N#Cc1c(SCC(N)=O)nc2c(c1-c1ccncc1)CCCC2	98.4	-3.6	-16.3	12.7	1.1
CC1(c2ccc3ccccc3c2)NC(=O)N(CC(=O)N2CCCC(C(F)(F)F)C2)C1=O (stereo not drawn)	90.5	nt	3.2	nt	nt
CCN(CCCNC(=O)Cn1ncc2c([nH]c3ccc(C)cc32)c1=O)Cc1ccccc1	95.7	-3.6	-18.2	42.6	-3.4
O=C(CN1CCN(S(=O)(=O)c2ccc(Cl)cc2)CC1)N1CCCC1	nt	nt	-6.1	nt	nt
CCn1c2ccccc2c2cc(NC(=O)CSc3nnc(-c4ccc(OC)c(OC)c4)n3N)ccc21	102.1	-2.9	11.4	44.7	-3.8
CC/C(=N\NC(=O)CNC(=O)/C=C/c1ccc(OC)cc1)c1ccccc1	100.8	-1.8	-3.9	18.4	-2.0
CCOC(=O)c1c(C)oc2c(F)c(F)c(F)c(F)c2c1=O	99.5	8.8*	11.2	7.0	-2.1
CCCc1nnc(NC(=O)CN2C(=O)c3ccccc3C2=O)s1	97.4	-3.7	-6.7	85.8*	-3.9
Cc1nc2ccccc2c2oc(C(=O)N3CCC(C)CC3)cc12	81.8	-0.3	0.8	19.9	10.9*
CCc1cc(C(=O)NNC(=S)Nc2cccc(C)c2)cs1	100.7	-3.1	-8.3	-13.3	-3.8
CCOC(=O)CC(=O)CSc1nnc(Cn2c(=O)sc3ccccc32)n1C	98.5	-1.1	-0.2	71.1*	3.7
C=CCNC(=O)CSc1nnc(-c2ccccc2Cl)n1-c1c(C)n(C)n(-c2ccccc2)c1=O	80.8	-5.9	-9.5	8.3	1.6
CCOC(=O)CSc1nc2cc(C(=O)OC)ccc2c(=O)n1CCN1CCOCC1	95.7	-2.0	9.8	70.5*	-0.3
Cc1ccccc1Nc1nnc(SCC(=O)NC(=O)NCc2ccco2)s1	97.2	-2.6	-6.3	81.6*	-1.3
CCc1ccc(Cn2ncc3c(C(=O)O)cc(C)nc32)cc1	nt	nt	2.8	nt	nt
COc1ccc(-c2nc(CS(=O)CC(=O)NC3CCCC3)c(C)o2)cc1 (stereo not drawn)	80.8	-2.0	-15.7	70.0*	-1.5
Cc1cc2c([nH]c3ccccc32)c2c1OC(C)(C)C=C2	121.2	nt	-6.6	26.6	nt
CCSc1nnc(-c2ccc(S(=O)(=O)N3CCOCC3)cc2)n1CC1CCCO1 (stereo not drawn)	119.5	-3.9	0.7	33.3	-2.0
CCN(CC(=O)Nc1ccccc1C(F)(F)F)C(=O)c1ccccc1OCc1ccc(F)cc1	nt	nt	-3.6	nt	nt
O=C1OCCC1Sc1nc2cc(Cl)ccc2n1Cc1ccccc1 (stereo not drawn)	110.7	-3.6	-20.8	88.7*	-4.6
CCN(CC)C(=S)Sc1c(-c2ccccc2)c2cc(Cl)ccc2[nH]c1=O	106.5	-2.4	-9.3	88.2*	-2.9
CC(=O)c1ccc(-n2c(C)c(C(C)=O)c3cc(O)ccc32)cc1	92.0	-1.5	-10.8	33.0	10.1*
CCOC(=O)c1cnc2c(OC)cccc2c1Nc1ccc2c(c1)OCCO2	57.4*	-3.6	-10.2	-20.6	0.2
